Assay results published in publication PMC6660416 (Cell, 2019).

How the values were obtained:
[1] = tested on: 5-HT2A-RLuc; assay: BRET association assay, 5-HT2A-RLuc and mVenus-nanobody; assay type: cell-based; conditions: 5-HT at 1μM or above
[2] = tested on: MRGPRX2; assay: Transcription factor reporter primary screen; assay type: cell-based; conditions: MRGPRX2 activated by (+)-morphine, 4 hrs post-ligand addition
[3] = tested on: R7 tTA; assay: tTA reporter assay; assay type: cell-based; conditions: increasing concentrations of DOX
Summary of the method: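 Six hours after transfection, cells were washed and dissociated with versene. They were resuspended in DMEM + 1% dialyzed FBS and plated on poly-L-lysine 384-well plates at 10,000 cells/well. Doxycycline HCl, prepared in plating media at 2x, was added for 20–22 hr overnight. Media was then removed and 1:20-diluted Bright-Glo luciferase reagent was added for luminescence read-out.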

[4] = molecular target: 5-HT2A-Gαq (Homo sapiens, UniProt P28223+P50148); assay: Saturation radioligand binding assay with [3H]LSD

NCCc1c[nH]c2ccc(O)cc12 [5-HT, serotonin]
effect of agonist on VGS-Nb2 association to 5-HT2A [1]: no effect

CN1CC[C@@]23c4c5ccc(O)c4O[C@@H]2[C@H](O)C=C[C@@H]3[C@@H]1C5 [(+)-morphine]
SRE minimal promoter luciferase response [2]: 5 fold
SRF minimal promoter luciferase response [2]: 5 fold

C[C@H]1c2cccc(O)c2C(=O)C2=C(O)[C@]3(O)C(=O)C(C(N)=O)=C(O)[C@@H](N(C)C)[C@@H]3[C@@H](O)[C@@H]21 [DOX, doxycycline]
sensitivity of R7 consensus tTA to doxycycline in TETO7-Rluc reporter [3]: completely resistant

[3H]CN1C[C@H](C(=O)N(CC)CC)C=C2c3cccc4[nH]cc(c34)C[C@H]21 [[^3H]LSD, [N-Methyl-^3H]-Lysergic Acid Diethylamide]
BMax ([4]; 5HT2A-Gaq membrane + 5uM VGS-Nb2): 1993 fmol/mg
BMax ([4]; 5HT2A-Gaq membrane, vehicle): 1333 fmol/mg
